Changes are numbered by the printed parent chain. Like-named read-outs stand apart in the source and are kept apart here.
Legend:
αS589H ENaC mutant = molecular target: T1, αS589H ENaC mutant (Rattus norvegicus, UniProt P37089+P37090+P37091, S589H); format: cell-based
T1 sequence (P37089 1-698 S589H): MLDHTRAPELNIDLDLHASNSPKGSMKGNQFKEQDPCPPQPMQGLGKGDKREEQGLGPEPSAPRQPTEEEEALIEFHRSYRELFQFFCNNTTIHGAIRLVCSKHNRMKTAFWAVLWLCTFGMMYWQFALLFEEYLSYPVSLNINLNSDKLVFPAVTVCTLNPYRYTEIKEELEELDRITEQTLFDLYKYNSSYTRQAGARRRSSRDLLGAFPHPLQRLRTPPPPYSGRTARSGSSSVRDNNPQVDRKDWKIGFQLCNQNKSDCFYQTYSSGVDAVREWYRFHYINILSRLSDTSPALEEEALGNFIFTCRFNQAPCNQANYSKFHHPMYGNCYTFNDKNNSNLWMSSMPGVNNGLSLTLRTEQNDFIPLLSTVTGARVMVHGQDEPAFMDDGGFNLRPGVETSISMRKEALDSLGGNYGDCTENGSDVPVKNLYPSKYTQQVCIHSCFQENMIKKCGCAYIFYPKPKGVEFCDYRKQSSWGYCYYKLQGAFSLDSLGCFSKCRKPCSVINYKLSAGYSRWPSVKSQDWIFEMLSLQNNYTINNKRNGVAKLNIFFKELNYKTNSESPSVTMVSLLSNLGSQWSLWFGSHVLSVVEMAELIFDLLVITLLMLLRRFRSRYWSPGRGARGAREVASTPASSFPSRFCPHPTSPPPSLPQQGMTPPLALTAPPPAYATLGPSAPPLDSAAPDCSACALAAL
T1 sequence (P37090 1-638): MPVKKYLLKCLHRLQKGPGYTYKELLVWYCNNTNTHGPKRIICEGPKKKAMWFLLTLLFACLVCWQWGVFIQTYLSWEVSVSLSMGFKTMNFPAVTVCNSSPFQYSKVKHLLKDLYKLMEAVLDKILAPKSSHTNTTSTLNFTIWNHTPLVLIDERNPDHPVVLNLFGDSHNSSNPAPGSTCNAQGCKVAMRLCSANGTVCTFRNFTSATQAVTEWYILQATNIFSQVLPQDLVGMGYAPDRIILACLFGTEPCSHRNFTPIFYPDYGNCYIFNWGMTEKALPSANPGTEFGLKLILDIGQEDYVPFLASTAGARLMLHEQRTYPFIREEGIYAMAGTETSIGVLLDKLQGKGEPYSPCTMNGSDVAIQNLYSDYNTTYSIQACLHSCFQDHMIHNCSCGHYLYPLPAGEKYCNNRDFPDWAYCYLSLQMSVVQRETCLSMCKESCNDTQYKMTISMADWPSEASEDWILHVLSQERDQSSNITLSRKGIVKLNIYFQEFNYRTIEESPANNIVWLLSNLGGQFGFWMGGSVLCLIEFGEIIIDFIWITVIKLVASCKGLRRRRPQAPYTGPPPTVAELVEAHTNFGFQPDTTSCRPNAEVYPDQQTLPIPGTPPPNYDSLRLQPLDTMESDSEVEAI
T1 sequence (P37091 1-650): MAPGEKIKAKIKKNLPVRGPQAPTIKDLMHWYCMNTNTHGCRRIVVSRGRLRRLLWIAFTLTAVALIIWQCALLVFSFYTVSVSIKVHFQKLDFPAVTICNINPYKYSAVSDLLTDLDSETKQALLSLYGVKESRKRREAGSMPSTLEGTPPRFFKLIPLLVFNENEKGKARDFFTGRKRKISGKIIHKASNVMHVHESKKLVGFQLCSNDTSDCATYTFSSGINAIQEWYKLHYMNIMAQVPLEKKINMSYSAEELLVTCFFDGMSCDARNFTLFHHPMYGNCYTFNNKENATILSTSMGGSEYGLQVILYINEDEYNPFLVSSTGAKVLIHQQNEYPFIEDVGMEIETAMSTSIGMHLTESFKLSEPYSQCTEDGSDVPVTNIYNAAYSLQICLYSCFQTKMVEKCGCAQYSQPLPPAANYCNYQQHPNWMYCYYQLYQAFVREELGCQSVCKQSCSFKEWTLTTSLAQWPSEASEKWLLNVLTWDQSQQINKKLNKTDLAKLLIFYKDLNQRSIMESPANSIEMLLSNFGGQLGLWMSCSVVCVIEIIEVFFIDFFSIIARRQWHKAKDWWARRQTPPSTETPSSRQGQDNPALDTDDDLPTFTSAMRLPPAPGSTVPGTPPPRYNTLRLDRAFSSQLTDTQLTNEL
In short: (§1)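 Stage V–VI Xenopus oocytes were pressure-injected with 100 nl of equal amounts of rat α, β and γ ENaC cRNAs (mutations in α only), 100 ng/μl total. Two-electrode voltage clamp was done 16–48 h post-injection. For other permeant cations, Na+ was replaced at the same concentration.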

[1] = test system: wt and mutant (αS589) ENaC channels; assay: Block of ionic currents by 100 μM amiloride; format: cell-based, rat
In short: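 Oocytes were co-injected with rat αβγ ENaC cRNAs (100 nl, 100 ng/μl total, equal amounts of each subunit) and recorded by two-electrode voltage clamp 16–48 h later. Amiloride-sensitive current was taken as the difference between currents with and without 100 μM amiloride in the bath.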

αS589D ENaC mutant = molecular target: T2, αS589D ENaC mutant (Rattus norvegicus, UniProt P37089+P37090+P37091, S589D); format: cell-based
T2 sequence (P37089 1-698 S589D): T1 sequence (P37089 1-698 S589H) with H589D
T2 sequence (P37090 1-638): T1 sequence (P37090 1-638)
T2 sequence (P37091 1-650): T1 sequence (P37091 1-650)
In short: as §1

ENaC wt [2] = molecular target: T3, ENaC wt (Rattus norvegicus, UniProt P37089+P37090+P37091); format: cell-based
T3 sequence (P37089 1-698): T1 sequence (P37089 1-698 S589H) with H589S
T3 sequence (P37090 1-638): T1 sequence (P37090 1-638)
T3 sequence (P37091 1-650): T1 sequence (P37091 1-650)
In short: as §1

[3] = test system: ENaC mutants of α (S583), β (G525) or γ subunit (G537); conditions: mutations of α S583, β G525 or γ G537; ref Schild et al. 1997; cited from earlier work
αE598A ENaC mutant = molecular target: T4, αE598A ENaC mutant (Rattus norvegicus, UniProt P37089+P37090+P37091, E598A); assay: Amiloride block of αE598A mutant; format: cell-based
T4 sequence (P37089 1-698 E598A): T1 sequence (P37089 1-698 S589H) with H589S, E598A
T4 sequence (P37090 1-638): T1 sequence (P37090 1-638)
T4 sequence (P37091 1-650): T1 sequence (P37091 1-650)

αS589N ENaC mutant = molecular target: T5, αS589N ENaC mutant (Rattus norvegicus, UniProt P37089+P37090+P37091, S589N); format: cell-based
T5 sequence (P37089 1-698 S589N): T1 sequence (P37089 1-698 S589H) with H589N
T5 sequence (P37090 1-638): T1 sequence (P37090 1-638)
T5 sequence (P37091 1-650): T1 sequence (P37091 1-650)
In short: as §1

ENaC wt [4] = molecular target: T3, ENaC wt; assay: Effect of extracellular MTSEA on INa; format: cell-based; conditions: 2-min extracellular application of 2.5 mM MTSEA
In short: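 Two-electrode voltage clamp was run on Xenopus oocytes 16–48 h after injecting rat αβγ ENaC cRNAs (100 nl, 100 ng/μl total). INa was the current sensitive to 100 μM amiloride. Aqueous MTSEA stock was made fresh, kept on ice and diluted into bath immediately before use.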

| SMILES | IC50 (αS589H ENaC mutant) | increase of the IC50 for amiloride block (factor vs wt) (αS589H ENaC mutant; αS589H relative to ENaC wt) | block of ionic currents [1] | IC50 (αS589D ENaC mutant) | IC50 (ENaC wt [2]) | decrease of channel affinity for amiloride [3] | amiloride block compared with wt (αE598A ENaC mutant) | IC50 (αS589N ENaC mutant; IC50 for amiloride block of the NH4+ current, NH4+ current, n = 6–7) | IC50 (αS589N ENaC mutant; IC50 for amiloride block, Na+ as the main extracellular cation, n = 6–16) | ratio of INa after MTSEA application relative to the initial INa (ENaC wt [4]) |
| --- | --- | --- | --- | --- | --- | --- | --- | --- | --- | --- |
| N=C(N)NC(=O)c1nc(Cl)c(N)nc1N [amiloride] | 2800 ± 650 nM | 16 | completely blocked | 100 ± 20 nM | 180 ± 80 nM | two to three orders of magnitude | not different from wt | 190 ± 60 nM | 440 ± 50 nM |  |
| CS(=O)(=O)SCCN [MTSEA, aminoethyl methanethiosulfate] |  |  |  |  |  |  |  |  |  | 0.77 ± 0.33 |

Reference: paper PMC2229513 (The Journal of General Physiology, 2001)
